Experimental data published in ChEMBL document CHEMBL4689842, “EUbOPEN Chemogenomics Library wave 1” (2021).

Test system: HEK-293T
Assay: Multiplex assay against HEK293T;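 on Population Tubulin-Different-Phenotype (%): share of the cells with healthy nuclei that show this phenotype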
Type: toxicity, cell-based
Conditions: human
Outline: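 Per cents of healthy-nucleus cells form the tubulin, mitochondrial-mass and membrane-permeability phenotype values. Live cells were stained at seeding with Hoechst33342, BioTracker Green Microtubule Cytoskeleton Dye, MitoTracker Red and Annexin V Alexa Fluor 680. After compound addition they were imaged on a CQ1 microscope at 37°C and 5% CO2, and CellPathfinder machine-learning gating split them into Hoechst high-intensity objects or normal cells, normal cells into healthy, pyknosed or fragmented nuclei, and pyknosed cells into mitotic or apoptotic.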

[1] = 12 h, 1 µM, compound concentration 1 uM, replicate 1
[2] = 12 h, 1 µM, compound concentration 1 uM, replicate 2
[3] = 12 h, 10 µM, compound concentration 10 uM, replicate 1
[4] = 12 h, 10 µM, compound concentration 10 uM, replicate 2
[5] = 24 h, 1 µM, compound concentration 1 uM, replicate 1
[6] = 24 h, 1 µM, compound concentration 1 uM, replicate 2
[7] = 24 h, 10 µM, compound concentration 10 uM, replicate 1
[8] = 24 h, 10 µM, compound concentration 10 uM, replicate 2

SMILES: Cc1nc(-c2cn3c(n2)-c2ccc(-c4cnn(C(C)(C)C(N)=O)c4)cc2OCC3)n(C(C)C)n1 [TASELISIB]
- Population Apoptotic (%) [1]: 21%
- Population Fragmented Nuclei (%) [1]: 14%
- Population Healthy Nuclei (%) [1]: 44%
- Population Hoechst High Intensity Objects (%) [1]: 22%
- Population Membrane Permeable-Phenotype (%) [1]: 4%
- Population Mitochondria Different-Phenotype (%) [1]: 12%
- Population Mitotic Cells (%) [1]: 78%
- Population Normal (%) [1]: 77%
- Population Pyknosed Nuclei (%) [1]: 41%
- Population Tubulin-Different-Phenotype (%) [1]: 9%
- Total Cell Count [1]: 548
- Population Apoptotic (%) [2]: 17%
- Population Fragmented Nuclei (%) [2]: 2%
- Population Healthy Nuclei (%) [2]: 80%
- Population Hoechst High Intensity Objects (%) [2]: 7%
- Population Membrane Permeable-Phenotype (%) [2]: 0%
- Population Mitochondria Different-Phenotype (%) [2]: 28%
- Population Mitotic Cells (%) [2]: 82%
- Population Normal (%) [2]: 92%
- Population Pyknosed Nuclei (%) [2]: 16%
- Population Tubulin-Different-Phenotype (%) [2]: 13%
- Total Cell Count [2]: 803
- Population Apoptotic (%) [3]: 17%
- Population Fragmented Nuclei (%) [3]: 17%
- Population Healthy Nuclei (%) [3]: 49%
- Population Hoechst High Intensity Objects (%) [3]: 12%
- Population Membrane Permeable-Phenotype (%) [3]: 3%
- Population Mitochondria Different-Phenotype (%) [3]: 8%
- Population Mitotic Cells (%) [3]: 82%
- Population Normal (%) [3]: 87%
- Population Pyknosed Nuclei (%) [3]: 32%
- Population Tubulin-Different-Phenotype (%) [3]: 6%
- Total Cell Count [3]: 507
- Population Apoptotic (%) [4]: 11%
- Population Fragmented Nuclei (%) [4]: 8%
- Population Healthy Nuclei (%) [4]: 86%
- Population Hoechst High Intensity Objects (%) [4]: 3%
- Population Membrane Permeable-Phenotype (%) [4]: 1%
- Population Mitochondria Different-Phenotype (%) [4]: 11%
- Population Mitotic Cells (%) [4]: 88%
- Population Normal (%) [4]: 96%
- Population Pyknosed Nuclei (%) [4]: 4%
- Population Tubulin-Different-Phenotype (%) [4]: 10%
- Total Cell Count [4]: 1692
- Population Apoptotic (%) [5]: 24%
- Population Fragmented Nuclei (%) [5]: 16%
- Population Healthy Nuclei (%) [5]: 53%
- Population Hoechst High Intensity Objects (%) [5]: 17%
- Population Membrane Permeable-Phenotype (%) [5]: 3%
- Population Mitochondria Different-Phenotype (%) [5]: 15%
- Population Mitotic Cells (%) [5]: 75%
- Population Normal (%) [5]: 82%
- Population Pyknosed Nuclei (%) [5]: 30%
- Population Tubulin-Different-Phenotype (%) [5]: 18%
- Total Cell Count [5]: 507
- Population Apoptotic (%) [6]: 20%
- Population Fragmented Nuclei (%) [6]: 4%
- Population Healthy Nuclei (%) [6]: 84%
- Population Hoechst High Intensity Objects (%) [6]: 10%
- Population Membrane Permeable-Phenotype (%) [6]: 1%
- Population Mitochondria Different-Phenotype (%) [6]: 20%
- Population Mitotic Cells (%) [6]: 79%
- Population Normal (%) [6]: 89%
- Population Pyknosed Nuclei (%) [6]: 11%
- Population Tubulin-Different-Phenotype (%) [6]: 39%
- Total Cell Count [6]: 810
- Population Apoptotic (%) [7]: 27%
- Population Fragmented Nuclei (%) [7]: 13%
- Population Healthy Nuclei (%) [7]: 66%
- Population Hoechst High Intensity Objects (%) [7]: 8%
- Population Membrane Permeable-Phenotype (%) [7]: 12%
- Population Mitochondria Different-Phenotype (%) [7]: 5%
- Population Mitotic Cells (%) [7]: 72%
- Population Normal (%) [7]: 91%
- Population Pyknosed Nuclei (%) [7]: 19%
- Population Tubulin-Different-Phenotype (%) [7]: 11%
- Total Cell Count [7]: 535
- Population Apoptotic (%) [8]: 3%
- Population Fragmented Nuclei (%) [8]: 24%
- Population Healthy Nuclei (%) [8]: 73%
- Population Hoechst High Intensity Objects (%) [8]: 4%
- Population Membrane Permeable-Phenotype (%) [8]: 7%
- Population Mitochondria Different-Phenotype (%) [8]: 2%
- Population Mitotic Cells (%) [8]: 96%
- Population Normal (%) [8]: 95%
- Population Pyknosed Nuclei (%) [8]: 1%
- Population Tubulin-Different-Phenotype (%) [8]: 12%
- Total Cell Count [8]: 2851
